Source: ChEMBL document CHEMBL1140903, “Reactions of functionalized sulfonamides: application to lowering the lipophilicity of cytosolic phospholipase A2alpha inhibitors” (J Med Chem, 2009)

Key:
[1] = molecular target: T1, Cytosolic phospholipase A2 (Homo sapiens, UniProt P47712); assay: Inhibition of human cytosolic PLA2alpha by GLU micelle assay
T1 sequence (P47712 whole entry): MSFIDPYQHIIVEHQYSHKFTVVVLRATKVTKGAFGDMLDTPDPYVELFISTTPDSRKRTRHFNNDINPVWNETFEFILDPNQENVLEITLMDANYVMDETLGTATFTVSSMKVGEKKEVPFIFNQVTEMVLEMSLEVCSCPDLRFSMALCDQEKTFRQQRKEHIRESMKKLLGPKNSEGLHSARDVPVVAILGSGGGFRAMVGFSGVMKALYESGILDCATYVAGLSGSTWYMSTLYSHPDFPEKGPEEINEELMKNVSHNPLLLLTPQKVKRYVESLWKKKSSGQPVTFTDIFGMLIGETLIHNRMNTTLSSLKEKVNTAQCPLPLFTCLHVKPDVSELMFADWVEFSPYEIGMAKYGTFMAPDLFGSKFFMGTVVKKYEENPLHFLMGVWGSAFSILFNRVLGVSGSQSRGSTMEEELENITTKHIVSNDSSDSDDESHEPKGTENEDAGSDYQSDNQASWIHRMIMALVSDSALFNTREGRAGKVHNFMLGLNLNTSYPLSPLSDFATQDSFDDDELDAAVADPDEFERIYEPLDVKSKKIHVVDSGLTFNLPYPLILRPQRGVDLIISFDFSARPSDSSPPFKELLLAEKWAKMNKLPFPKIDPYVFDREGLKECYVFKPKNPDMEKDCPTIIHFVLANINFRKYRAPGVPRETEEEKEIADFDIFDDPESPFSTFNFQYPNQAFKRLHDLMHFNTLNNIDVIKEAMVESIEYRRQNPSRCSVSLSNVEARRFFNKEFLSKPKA
Method in brief: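 Purified human cPLA2α with the substrate 7-hydroxycoumarinyl-γ-linolenate (GLU), presented in micelles containing a high concentration of detergent and lipid. IC50 is taken from at least two runs, each run the mean of duplicate assays.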

Blood = assay: Inhibition of A23187-induced TBX2 release in Sprague-Dawley rat whole blood; assay type: functional, tissue-based
Method in brief: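 Rat whole blood is stimulated with calcium ionophore A23187, and thromboxane B2 is the read-out (cPLA2α- and COX-1-dependent). IC50 is taken from at least two runs, each run the mean of triplicate assays.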

| SMILES | IC50 [1] [nM] | IC50 (Blood) [nM] |
| --- | --- | --- |
| O=Cc1ccccc1CS(=O)(=O)NCCc1c(CCCc2ccc(C(=O)O)cc2)c2cc(Cl)ccc2n1C(c1ccccc1)c1ccccc1 | 200 | 50 |
| Cc1ccccc1CS(=O)(=O)NCCc1c(CCCc2ccc(C(=O)O)cc2)c2cc(Cl)ccc2n1C(c1ccccc1)c1ccccc1 | 26 | 25 |
| CC1CCCN1CCS(=O)(=O)NCCc1c(CCOc2ccc(C(=O)O)cc2)c2cc(Cl)ccc2n1C(c1ccccc1)c1ccccc1 (stereo not drawn) | 220 | 77 |
| O=C(O)c1ccc(CCCc2c(CCNS(=O)(=O)Cc3ccccc3CN3CCNCC3)n(C(c3ccccc3)c3ccccc3)c3ccc(Cl)cc23)cc1 | 13 | 170 |
| O=C(O)c1ccc(OCCc2c(CCNS(=O)(=O)CCN3CC4CC3CO4)n(C(c3ccccc3)c3ccccc3)c3ccc(Cl)cc23)cc1 (stereo not drawn) | 250 | 400 |
| O=C(O)c1ccc(CCCc2c(CCNS(=O)(=O)Cc3ccccc3CO)n(C(c3ccccc3)c3ccccc3)c3ccc(Cl)cc23)cc1 |  | 28 |
| O=C(O)c1ccc(OCCc2c(CCNS(=O)(=O)CCN3CCN(c4ccccn4)CC3)n(C(c3ccccc3)c3ccccc3)c3ccc(Cl)cc23)cc1 | 290 | 210 |
| C[C@@H]1CCC[C@H](C)N1CCS(=O)(=O)NCCc1c(CCOc2ccc(C(=O)O)cc2)c2cc(Cl)ccc2n1C(c1ccccc1)c1ccccc1 | 250 | 100 |
| CC1CN(CCS(=O)(=O)NCCc2c(CCOc3ccc(C(=O)O)cc3)c3cc(Cl)ccc3n2C(c2ccccc2)c2ccccc2)CC(C)N1 (stereo not drawn) |  | > 10000 |
| O=C(O)c1ccc(OCCc2c(CCNS(=O)(=O)CCN3CCCC3)n(C(c3ccccc3)c3ccccc3)c3ccc(Cl)cc23)cc1 | 350 | 330 |
| CN(C)C1CCN(CCS(=O)(=O)NCCc2c(CCOc3ccc(C(=O)O)cc3)c3cc(Cl)ccc3n2C(c2ccccc2)c2ccccc2)C1 (stereo not drawn) |  | > 1250 |
| CC1CCN(CCS(=O)(=O)NCCc2c(CCOc3ccc(C(=O)O)cc3)c3cc(Cl)ccc3n2C(c2ccccc2)c2ccccc2)CC1 | 220 | 200 |
| CC1CCCN(CCS(=O)(=O)NCCc2c(CCOc3ccc(C(=O)O)cc3)c3cc(Cl)ccc3n2C(c2ccccc2)c2ccccc2)C1 (stereo not drawn) | 350 | 200 |
| O=C(O)c1ccc(OCCc2c(CCNS(=O)(=O)CCN3CCSC3)n(C(c3ccccc3)c3ccccc3)c3ccc(Cl)cc23)cc1 |  | 320 |
| C[C@@H]1COC[C@H](C)N1CCS(=O)(=O)NCCc1c(CCOc2ccc(C(=O)O)cc2)c2cc(Cl)ccc2n1C(c1ccccc1)c1ccccc1 | 450 | 340 |
| CC(=O)N1CCN(Cc2ccccc2CS(=O)(=O)NCCc2c(CCCc3ccc(C(=O)O)cc3)c3cc(Cl)ccc3n2C(c2ccccc2)c2ccccc2)CC1 | 6 | 34 |
| O=C(O)c1ccc(CCCc2c(CCNS(=O)(=O)Cc3ccccc3CN3CCOCC3)n(C(c3ccccc3)c3ccccc3)c3ccc(Cl)cc23)cc1 |  | 20 |

| SMILES | IC50 [1] [nM] | IC50 (Blood) [nM] |
| --- | --- | --- |
| CC(=O)N1C(C)CN(CCS(=O)(=O)NCCc2c(CCOc3ccc(C(=O)O)cc3)c3cc(Cl)ccc3n2C(c2ccccc2)c2ccccc2)CC1C (stereo not drawn) | 270 | 1200 |
| CN1CCN(Cc2ccccc2CS(=O)(=O)NCCc2c(CCCc3ccc(C(=O)O)cc3)c3cc(Cl)ccc3n2C(c2ccccc2)c2ccccc2)CC1 | 20 | 80 |
| Cc1cc(C)n(CCS(=O)(=O)NCCc2c(CCCc3ccc(C(=O)O)cc3)c3cc(Cl)ccc3n2C(c2ccccc2)c2ccccc2)n1 | 300 | 110 |
| O=C(O)c1ccc(OCCc2c(CCNS(=O)(=O)CCN3CCNC3=S)n(C(c3ccccc3)c3ccccc3)c3ccc(Cl)cc23)cc1 | 750 | 5000 |
| CC1CCCC(C)N1CCS(=O)(=O)NCCc1c(CCCc2ccc(C(=O)O)cc2)c2cc(Cl)ccc2n1C(c1ccccc1)c1ccccc1 (stereo not drawn) |  | 50 |
| CC1C(=O)NCCN1CCS(=O)(=O)NCCc1c(CCOc2ccc(C(=O)O)cc2)c2cc(Cl)ccc2n1C(c1ccccc1)c1ccccc1 (stereo not drawn) |  | 480 |
| Cc1cccc(C)c1CS(=O)(=O)NCCc1c(CCCc2ccc(C(=O)O)cc2)c2cc(Cl)ccc2n1C(c1ccccc1)c1ccccc1 | 10 | 30 |
| COc1ccccc1S(=O)(=O)NCCc1c(CCCc2ccc(C(=O)O)cc2)c2cc(Cl)ccc2n1C(c1ccccc1)c1ccccc1 | 100 | 200 |
| O=C(O)c1ccc(OCCc2c(CCNS(=O)(=O)CCN3CCC(O)CC3)n(C(c3ccccc3)c3ccccc3)c3ccc(Cl)cc23)cc1 | 350 | 1300 |
| O=C(O)c1ccc(OCCc2c(CCNS(=O)(=O)CCN3CCCCC3)n(C(c3ccccc3)c3ccccc3)c3ccc(Cl)cc23)cc1 | 360 | 140 |
| CC(=O)N1CCN(CCS(=O)(=O)NCCc2c(CCOc3ccc(C(=O)O)cc3)c3cc(Cl)ccc3n2C(c2ccccc2)c2ccccc2)CC1 |  | 240 |
| O=C(O)c1ccc(OCCc2c(CCNS(=O)(=O)CCn3cncn3)n(C(c3ccccc3)c3ccccc3)c3ccc(Cl)cc23)cc1 | 410 | 1500 |
| COC[C@@H]1CCCN1CCS(=O)(=O)NCCc1c(CCOc2ccc(C(=O)O)cc2)c2cc(Cl)ccc2n1C(c1ccccc1)c1ccccc1 | 250 | 330 |
| O=C(O)c1ccc(OCCc2c(CCNS(=O)(=O)CCn3ccnn3)n(C(c3ccccc3)c3ccccc3)c3ccc(Cl)cc23)cc1 | 500 | 200 |
| O=C(O)c1ccc(OCCc2c(CCNS(=O)(=O)CCN3CCOCC3)n(C(c3ccccc3)c3ccccc3)c3ccc(Cl)cc23)cc1 | 390 | 530 |
| O=C(O)c1ccc(OCCc2c(CCNS(=O)(=O)CCN3CCC(O)C3)n(C(c3ccccc3)c3ccccc3)c3ccc(Cl)cc23)cc1 (stereo not drawn) | 700 | 310 |
| CCN(CC)Cc1ccccc1CS(=O)(=O)NCCc1c(CCCc2ccc(C(=O)O)cc2)c2cc(Cl)ccc2n1C(c1ccccc1)c1ccccc1 | 30 | 37 |

Next, values leading:

| IC50 [1] [nM] | IC50 (Blood) [nM] | SMILES |
| --- | --- | --- |
| 200 | 140 | O=C(O)c1ccc(OCCc2c(CCNS(=O)(=O)CSc3cc(Cl)cc(Cl)c3)n(C(c3ccccc3)c3ccccc3)c3ccc(Cl)cc23)cc1 |
| 760 | 280 | Cc1cnn(CCS(=O)(=O)NCCc2c(CCOc3ccc(C(=O)O)cc3)c3cc(Cl)ccc3n2C(c2ccccc2)c2ccccc2)c1 |
| 150 | 90 | O=C(O)c1ccc(OCCc2c(CCNS(=O)(=O)CSc3ccccc3Cl)n(C(c3ccccc3)c3ccccc3)c3ccc(Cl)cc23)cc1 |
|  | 540 | O=C(O)c1ccc(OCCc2c(CCNS(=O)(=O)CCn3cccn3)n(C(c3ccccc3)c3ccccc3)c3ccc(Cl)cc23)cc1 |
|  | 120 | O=C(O)c1ccc(OCCc2c(CCNS(=O)(=O)Cc3ccccc3)n(C(c3ccccc3)c3ccccc3)c3ccc(Cl)cc23)cc1 |
| 150 | 80 | Cc1ccccc1SCS(=O)(=O)NCCc1c(CCOc2ccc(C(=O)O)cc2)c2cc(Cl)ccc2n1C(c1ccccc1)c1ccccc1 |
| 170 | 70 | O=C(O)c1ccc(OCCc2c(CCNS(=O)(=O)CSc3ccc(F)c(Cl)c3)n(C(c3ccccc3)c3ccccc3)c3ccc(Cl)cc23)cc1 |
| 300 | 80 | O=C(O)c1ccc(OCCc2c(CCNS(=O)(=O)CSc3ccc(Cl)cc3Cl)n(C(c3ccccc3)c3ccccc3)c3ccc(Cl)cc23)cc1 |
| 330 | 240 | COc1ccc(OC)c(SCS(=O)(=O)NCCc2c(CCOc3ccc(C(=O)O)cc3)c3cc(Cl)ccc3n2C(c2ccccc2)c2ccccc2)c1 |
| 330 | 300 | Cc1cccc(C)c1SCS(=O)(=O)NCCc1c(CCOc2ccc(C(=O)O)cc2)c2cc(Cl)ccc2n1C(c1ccccc1)c1ccccc1 |
| 500 | 630 | O=C(O)c1ccc(OCCc2c(CCNS(=O)(=O)CCc3ccccc3)n(C(c3ccccc3)c3ccccc3)c3ccc(Cl)cc23)cc1 |
|  | 5800 | O=C(O)c1ccc(OCCc2c(CCNS(=O)(=O)CCn3ccnc3)n(C(c3ccccc3)c3ccccc3)c3ccc(Cl)cc23)cc1 |
| 190 | 75 | O=C(O)c1ccc(OCCc2c(CCNS(=O)(=O)CSc3ccccc3)n(C(c3ccccc3)c3ccccc3)c3ccc(Cl)cc23)cc1 |
| 600 | 160 | O=C(O)c1ccc(OCCc2c(CCNS(=O)(=O)CSc3c(Cl)cccc3Cl)n(C(c3ccccc3)c3ccccc3)c3ccc(Cl)cc23)cc1 |
|  | 110 | O=C(O)c1ccc(OCCc2c(CCNS(=O)(=O)Cc3ccc(Cl)c(Cl)c3)n(C(c3ccccc3)c3ccccc3)c3ccc(Cl)cc23)cc1 [ECOPLADIB] |
| 510 | 200 | Cc1ccn(CCS(=O)(=O)NCCc2c(CCOc3ccc(C(=O)O)cc3)c3cc(Cl)ccc3n2C(c2ccccc2)c2ccccc2)n1 |
